Activity calls are given as the source filed them. The rule behind the calls is not given here.
Key:
[1] = Anticancer activity against human Molt4/C8 cells after 72 hrs; assay type: functional, cell-based; settings: MOLT-4, 72 h
CCRF-CEM [2] = assay: Anticancer activity against human CEM cells after 72 hrs; assay type: functional, cell-based
L1210 [3] = assay: Anticancer activity against mouse L1210 cells after 48 hrs; assay type: functional, cell-based; settings: L1210, 48 h
Mus musculus [4] = assay: Toxicity in mouse assessed as mortality at 30 to 300 mg/kg, ip after 0.5 to 4 hrs; assay type: organism-based; parameters: dose 30-300 mg/kg, route intraperitoneal; settings: in vivo
Outline: (§1)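 Mice dosed intraperitoneally at 30, 100 and 300 mg/kg; animals observed for deaths and neurological deficit at 0.5 and 4 h after injection.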

Mus musculus [5] = assay: Neurotoxicity in mouse at 30 to 300 mg/kg, ip after 0.5 hrs by rotarod method; assay type: toxicity, organism-based; parameters: dose 30-300 mg/kg, route intraperitoneal; settings: in vivo
Outline: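 Mice given 30, 100 and 300 mg/kg by intraperitoneal injection; animals scored for mortality and neurotoxicity at 0.5 and 4 h after dosing.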

CCRF-CEM [6] = assay: Anticancer activity against human CCRF-CEM cells; assay type: functional, cell-based
HSC-2 [7] = assay: Selectivity index, ratio of average CC50 for normal human cell line to CC50 for human HSC2 cells
HSC-3 [8] = assay: Selectivity index, ratio of average CC50 for normal human cell line to CC50 for human HSC3 cells
COLO 205 = assay: Anticancer activity against human COLO205 cells; assay type: functional, cell-based
MOLT-4 = assay: Ratio of melphalan IC50 to compound IC50 for human Molt4/C8 cells; assay type: functional
CCRF-CEM [9] = assay: Ratio of melphalan IC50 to compound IC50 for human CEM cells; assay type: functional
HL-60 [10] = assay: Anticancer activity against human HL60 cells; assay type: functional, cell-based
K562 = assay: Anticancer activity against human K562 cells; assay type: functional, cell-based
RPMI-8226 = assay: Anticancer activity against human RPMI8226 cells; assay type: functional, cell-based
HL-60 [11] = assay: Cytotoxicity against human HL60 cells after 48 hrs; assay type: functional; settings: HL-60, 48 h
HSC-2 [12] = assay: Cytotoxicity against human HSC2 cells after 48 hrs; assay type: functional; settings: HSC-2, 48 h
HSC-3 [13] = assay: Cytotoxicity against human HSC3 cells after 48 hrs; assay type: functional; settings: HSC-3, 48 h
HSC-4 [14] = assay: Cytotoxicity against human HSC4 cells after 48 hrs; assay type: functional; settings: HSC-4, 48 h
[15] = Cytotoxicity against human HGF cells after 48 hrs; assay type: cell-based
HL-60 [16] = assay: Induction of mitochondrial pathway-dependent apoptosis in human HL60 cells assessed as DNA fragmentation at 0.5 to 8 uM after 6 hrs by agarose gel electrophoresis; assay type: functional, cell-based
Outline: (§2)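 Cells exposed 6 h to a range of concentrations; a UV-irradiated comparison was given 1 min of UV. Treated and control cells were then held 3 h in regular culture medium, after which DNA was extracted and run on 2% agarose gel electrophoresis.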

HSC-2 [17] = assay: Induction of mitochondrial pathway-dependent apoptosis in human HSC2 cells assessed as DNA fragmentation at 0.5 to 8 uM after 6 hrs by agarose gel electrophoresis; assay type: functional, cell-based; outline: as §2
HL-60 [18] = assay: Induction of mitochondrial pathway-dependent apoptosis in human HL60 cells assessed as caspase 3 activation at 1 to 3 uM; assay type: functional, cell-based
Outline: (§3)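 Caspase-3 activity measured in lysates of treated HL-60 and HSC-2 cells: 100 μg protein per assay, incubated 2 h with the substrate. Mean ± SD of three experiments.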

HSC-2 [19] = assay: Induction of mitochondrial pathway-dependent apoptosis in human HSC2 cells assessed as caspase 3 activation at 1 to 3 uM; assay type: functional, cell-based; outline: as §3
Mus musculus [20] = assay: Neurotoxicity in mouse at 30 to 300 mg/kg, ip after 0.5 to 4 hrs by rotarod method; assay type: toxicity, organism-based; parameters: dose 30-300 mg/kg, route intraperitoneal; settings: in vivo; outline: as §1
L1210 [21] = assay: Ratio of melphalan IC50 to compound IC50 for mouse L1210 cells; assay type: functional
HCT-116 = assay: Anticancer activity against human HCT116 cells; assay type: functional, cell-based
HCC 2998 = assay: Anticancer activity against human HCC2998 cells; assay type: functional, cell-based
HCT-15 = assay: Anticancer activity against human HCT15 cells; assay type: functional, cell-based
HT-29 = assay: Anticancer activity against human HT-29 cells; assay type: functional, cell-based
KM12 = assay: Anticancer activity against human KM12 cells; assay type: functional, cell-based
SW-620 = assay: Anticancer activity against human SW620 cells; assay type: functional, cell-based
[22] = Cytotoxicity against human HPC cells after 48 hrs; assay type: cell-based
[23] = Cytotoxicity against human HPLF cells after 48 hrs; assay type: cell-based
HL-60 [24] = assay: Selectivity index, ratio of average CC50 for normal human cell line to CC50 for human HL-60 cells
HSC-4 [25] = assay: Selectivity index, ratio of average CC50 for normal human cell line to CC50 for human HSC4 cells

Structure (SMILES)	IC50 [1] [µM]	IC50 (CCRF-CEM [2]) [µM]	IC50 (L1210 [3]) [µM]	Activity (Mus musculus [4])	IC50 (CCRF-CEM [6]) [µM]	Ratio (HSC-2 [7])	Ratio (HSC-3 [8])	IC50 (COLO 205) [µM]	Ratio IC50 (MOLT-4)	Ratio IC50 (CCRF-CEM [9])	IC50 (HL-60 [10]) [µM]	IC50 (K562) [µM]	IC50 (RPMI-8226) [µM]	Activity (Mus musculus [20])	IC50 (HCT-116) [µM]	IC50 (HCC 2998) [µM]	IC50 (HCT-15) [µM]	IC50 (HT-29) [µM]	IC50 (KM12) [µM]	IC50 (SW-620) [µM]	also measured
O=C1/C(=C/c2ccccc2)CN(C(=O)CCSCCS(=O)(=O)O)C/C1=C\c1ccccc1	143	125	234	Non-toxic	–	–	–	–	–	–	–	–	–	–	–	–	–	–	–	–	Activity (Mus musculus [5]): Toxic
O=C1/C(=C/c2ccc(Cl)cc2)CN(C(=O)CCSCCO)C/C1=C\c1ccc(Cl)cc1	0.42	0.69	6.47	Non-toxic	0.21	17.1	8.3	0.46	7.6	3.6	0.32	0.1	0.08	Non-toxic	0.17	1.1	0.26	0.26	0.19	0.17	CC50 (HL-60 [11]): 1 µM; CC50 (HSC-2 [12]): 0.47 µM; CC50 (HSC-3 [13]): 0.97 µM; CC50 (HSC-4 [14]): 0.51 µM; CC50 at 48 h [15]: 8.3 µM; Activity (HL-60 [16]): Active; Activity (HSC-2 [17]): Active; Activity (HL-60 [18]): Active; Activity (HSC-2 [19]): Active; Ratio IC50 (L1210 [21]): 43; CC50 at 48 h [22]: 7.2 µM; CC50 at 48 h [23]: 8.6 µM; Ratio (HL-60 [24]): 8; Ratio (HSC-4 [25]): 15.8
COc1ccc(/C=C2\CN(C(=O)CCSCCO)C/C(=C\c3ccc(OC)cc3)C2=O)cc1	1.66	3.51	19.6	Non-toxic	0.47	6.5	4.8	2.51	2	6.6	1.7	2.88	0.33	Non-toxic	1.51	2	2.19	2.4	1.98	2.14	CC50 (HL-60 [11]): 3.2 µM; CC50 (HSC-2 [12]): 2.41 µM; CC50 (HSC-3 [13]): 3.3 µM; CC50 (HSC-4 [14]): 2.4 µM; CC50 at 48 h [15]: 17 µM; Ratio IC50 (L1210 [21]): 6.6; CC50 at 48 h [22]: 14 µM; CC50 at 48 h [23]: 16 µM; Ratio (HL-60 [24]): 4.9; Ratio (HSC-4 [25]): 6.5
Cc1ccc(/C=C2\CN(C(=O)CCSCCS(=O)(=O)O)C/C(=C\c3ccc(C)cc3)C2=O)cc1	79.7	194	198	Non-toxic	–	–	–	–	–	–	–	–	–	–	–	–	–	–	–	–	Activity (Mus musculus [5]): Toxic
O=C1/C(=C/c2ccc(Cl)cc2)CN(C(=O)CCSCCS(=O)(=O)O)C/C1=C\c1ccc(Cl)cc1	35.8	41.6	100	Non-toxic	9.33	–	–	24	–	–	25.7	28.2	18.2	Non-toxic	28.2	22.4	30.2	25.1	25.1	29.5	–
O=C1/C(=C/c2ccc([N+](=O)[O-])cc2)CN(C(=O)CCSCCS(=O)(=O)O)C/C1=C\c1ccc([N+](=O)[O-])cc1	6.98	7.44	11.4	Non-toxic	–	–	–	–	–	–	–	–	–	Non-toxic	–	–	–	–	–	–	–
O=C1/C(=C/c2ccc([N+](=O)[O-])cc2)CN(C(=O)CCSCCO)C/C1=C\c1ccc([N+](=O)[O-])cc1	0.49	0.48	3.92	Non-toxic	0.04	17.3	8.5	0.06	6.7	5.1	0.1	0.06	0.02	Non-toxic	0.11	0.28	0.21	0.1	0.17	0.07	CC50 (HL-60 [11]): 0.44 µM; CC50 (HSC-2 [12]): 0.34 µM; CC50 (HSC-3 [13]): 0.69 µM; CC50 (HSC-4 [14]): 0.38 µM; CC50 at 48 h [15]: 5.4 µM; Activity (HL-60 [16]): Active; Activity (HSC-2 [17]): inactive; Activity (HL-60 [18]): Active; Activity (HSC-2 [19]): inactive; Ratio IC50 (L1210 [21]): 96; CC50 at 48 h [22]: 5.8 µM; CC50 at 48 h [23]: 6.4 µM; Ratio (HL-60 [24]): 13.3; Ratio (HSC-4 [25]): 15.5

Reference: ChEMBL document CHEMBL1772966, “3,5-Bis(benzylidene)-1-[3-(2-hydroxyethylthio)propanoyl]piperidin-4-ones: a novel cluster of potent tumor-selective cytotoxins” (J Med Chem, 2011)
